Activity calls are given as the source filed them. No cut-off for these calls is given here.
Assays:
[1] = organism: Homo sapiens; assay: Selectivity ratio of IC50 for human eNOS to IC50 for human iNOS
Method in brief: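 Human iNOS, eNOS or nNOS was incubated 1 h at 37 °C in 50 mM HEPES with 10 nM [3H]arginine and [14C]citrulline internal standard. Cofactors were NADP⁺, G6P, G6P dehydrogenase, MgCl2, FAD, FMN and BH4. eNOS and nNOS reactions also contained 25 nM calmodulin, 0.5 mM CaCl2 and 3.5 mM glutathione. Reactions were stopped with MES and passed through cation exchange resin, and [3H]citrulline was counted. Background was set with 10 μM AMT. IC50 values came from eight concentrations (0.01–10 μM), in three repeated experiments.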

[2] = molecular target: Nitric oxide sythases; iNOS & nNOS (Homo sapiens) (UniProt P29475+P35228); assay: Selectivity ratio of IC50 for human nNOS to IC50 for human iNOS; assay type: protein assay
Method in brief: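 Human nNOS and human iNOS each converting [³H]arginine (10 nM) to [³H]citrulline, with [¹⁴C]citrulline (80−120 nM) as internal standard, in 50 mM HEPES at 37 °C for 1 h. Cofactors were NADP⁺, G6P/G6PDH, MgCl₂, FAD, FMN and BH₄; nNOS also had calmodulin, CaCl₂ and glutathione. Eight concentrations (0.01−10 μM). Stopped with MES, passed over cation-exchange resin, filtrate counted. Background set with 10 μM AMT. Each IC50 from a curve, repeated three times.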

[3] = molecular target: Nitric oxide synthase 1 (Homo sapiens, UniProt P29475); assay: Inhibition of human nNOS assessed as reduction in L-[3H]-citrulline level using L-[3H]-arginine as substrate incubated for 1 hr
[4] = molecular target: Nitric oxide synthase, inducible (Homo sapiens, UniProt P35228); assay: Inhibition of human iNOS assessed as reduction in L-[3H]-citrulline level using L-[3H]-arginine as substrate incubated for 1 hr
[5] = tested on: BV-2; assay: Anti-neuroinflammation in mouse BV-2 cells assessed as inhibition of LPS-induced NO production at 1 uM preincubated for 6 hrs followed by LPS addition measured after 24 hrs by Griess reagent based assay; assay type: functional
Method in brief: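 BV-2 murine microglia were grown in DMEM with 10% FBS at 37 °C and 5% CO2, then seeded at 5 × 10³ cells/well. After 24 h, compound was added at 1 μM. LPS (500 ng/mL) followed 6 h later. After a further 24 h, medium was collected and NO was read at 540 nm with a colorimetric NO detection kit.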

[6] = molecular target: T1, Nitric oxide synthase 3 (Homo sapiens, UniProt P29474); assay: Inhibition of human eNOS assessed as reduction in L-[3H]-citrulline level using L-[3H]-arginine as substrate incubated for 1 hr
T1 sequence (P29474 whole entry): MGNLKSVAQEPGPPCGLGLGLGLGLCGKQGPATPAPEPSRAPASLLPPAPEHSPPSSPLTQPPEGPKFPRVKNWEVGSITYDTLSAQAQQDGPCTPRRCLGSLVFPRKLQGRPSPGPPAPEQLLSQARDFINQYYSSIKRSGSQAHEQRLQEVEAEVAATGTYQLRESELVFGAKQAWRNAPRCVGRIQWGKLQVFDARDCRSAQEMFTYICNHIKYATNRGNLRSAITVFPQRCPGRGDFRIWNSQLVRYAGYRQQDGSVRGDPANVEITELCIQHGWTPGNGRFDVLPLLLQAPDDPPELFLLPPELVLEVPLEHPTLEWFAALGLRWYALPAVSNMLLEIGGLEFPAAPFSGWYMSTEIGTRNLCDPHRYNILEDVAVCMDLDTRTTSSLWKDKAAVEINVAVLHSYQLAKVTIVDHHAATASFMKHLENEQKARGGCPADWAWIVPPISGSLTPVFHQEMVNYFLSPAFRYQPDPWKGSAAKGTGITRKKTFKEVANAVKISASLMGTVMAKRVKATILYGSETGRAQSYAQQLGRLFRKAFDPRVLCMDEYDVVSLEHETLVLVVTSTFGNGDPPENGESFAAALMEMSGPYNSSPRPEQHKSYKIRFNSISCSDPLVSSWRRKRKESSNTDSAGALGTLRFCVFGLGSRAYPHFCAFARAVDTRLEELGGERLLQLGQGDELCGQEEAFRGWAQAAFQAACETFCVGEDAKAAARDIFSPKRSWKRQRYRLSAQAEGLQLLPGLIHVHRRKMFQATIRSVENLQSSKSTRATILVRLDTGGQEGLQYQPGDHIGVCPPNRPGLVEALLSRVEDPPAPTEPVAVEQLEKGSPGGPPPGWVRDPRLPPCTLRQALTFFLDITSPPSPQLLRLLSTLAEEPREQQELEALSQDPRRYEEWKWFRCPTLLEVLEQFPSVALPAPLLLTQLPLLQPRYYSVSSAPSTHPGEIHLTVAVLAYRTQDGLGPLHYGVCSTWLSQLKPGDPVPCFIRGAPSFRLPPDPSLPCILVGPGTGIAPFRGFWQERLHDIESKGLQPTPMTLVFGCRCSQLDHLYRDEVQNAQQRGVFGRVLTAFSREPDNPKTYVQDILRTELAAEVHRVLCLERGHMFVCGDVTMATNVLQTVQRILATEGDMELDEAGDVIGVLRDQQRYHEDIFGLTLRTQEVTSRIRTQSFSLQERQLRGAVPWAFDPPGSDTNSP

[7] = Effective permeability of compound in PBS buffer at pH 7.4 at 200 uM incubated for 17 hrs by PAMPA-BBB assay; assay type: ADME; conditions: read-out: Peff
Method in brief: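 PAMPA-BBB: the donor filter was coated with porcine brain lipid (20 mg/mL in dodecane). Compound was loaded at 200 μM in 10 mM PBS pH 7.4, with PBS as acceptor. Plates were incubated 17 h at 25 °C in saturated humidity with 100 rpm orbital shaking. Donor and acceptor concentrations were read by UV and Pe was calculated from the flux equation. Values are the mean of triplicates with SD.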

[8] = Cmax in Balb/c mouse blood at 30 mg/kg, po administered as single dose measured upto 24 hrs by LC-MS analysis; assay type: ADME, organism-based; design: route oral, dose 30 mg/kg, time <=24
Method in brief: (§1)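 Male BALB/c mice were fasted 16 h and then given a single intragastric dose of 30 mg/kg. Blood and brain were collected after decapitation at 5, 10, 15 and 30 min and at 1, 2, 6, 8, 12 and 24 h. Plasma was obtained by centrifugation and brains were homogenized in saline. Samples underwent methanol protein precipitation and single-quadrupole LC-MS on a C18 column at 30 °C, using isocratic 40% acetonitrile with 0.1% formic acid.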

[9] = Half life in Balb/c mouse brain at 30 mg/kg, po administered as single dose measured upto 24 hrs by LC-MS analysis; assay type: ADME, organism-based; method in brief: as §1
[10] = AUC (0 to infinity) in Balb/c mouse brain at 30 mg/kg, po administered as single dose measured upto 24 hrs by LC-MS analysis; assay type: ADME, organism-based; design: route oral, dose 30 mg/kg, time <=24; method in brief: as §1
[11] = Half life in Balb/c mouse blood at 30 mg/kg, po administered as single dose measured upto 24 hrs by LC-MS analysis; assay type: ADME, organism-based; method in brief: as §1
[12] = Cmax in Balb/c mouse brain at 30 mg/kg, po administered as single dose measured upto 24 hrs by LC-MS analysis; assay type: ADME, organism-based; design: route oral, dose 30 mg/kg, time <=24; method in brief: as §1
[13] = AUC (0 to infinity) in Balb/c mouse blood at 30 mg/kg, po administered as single dose measured upto 24 hrs by LC-MS analysis; assay type: ADME, organism-based; design: route oral, dose 30 mg/kg, time <=24; method in brief: as §1

Sequence of Nitric oxide synthase, inducible (P35228 whole entry): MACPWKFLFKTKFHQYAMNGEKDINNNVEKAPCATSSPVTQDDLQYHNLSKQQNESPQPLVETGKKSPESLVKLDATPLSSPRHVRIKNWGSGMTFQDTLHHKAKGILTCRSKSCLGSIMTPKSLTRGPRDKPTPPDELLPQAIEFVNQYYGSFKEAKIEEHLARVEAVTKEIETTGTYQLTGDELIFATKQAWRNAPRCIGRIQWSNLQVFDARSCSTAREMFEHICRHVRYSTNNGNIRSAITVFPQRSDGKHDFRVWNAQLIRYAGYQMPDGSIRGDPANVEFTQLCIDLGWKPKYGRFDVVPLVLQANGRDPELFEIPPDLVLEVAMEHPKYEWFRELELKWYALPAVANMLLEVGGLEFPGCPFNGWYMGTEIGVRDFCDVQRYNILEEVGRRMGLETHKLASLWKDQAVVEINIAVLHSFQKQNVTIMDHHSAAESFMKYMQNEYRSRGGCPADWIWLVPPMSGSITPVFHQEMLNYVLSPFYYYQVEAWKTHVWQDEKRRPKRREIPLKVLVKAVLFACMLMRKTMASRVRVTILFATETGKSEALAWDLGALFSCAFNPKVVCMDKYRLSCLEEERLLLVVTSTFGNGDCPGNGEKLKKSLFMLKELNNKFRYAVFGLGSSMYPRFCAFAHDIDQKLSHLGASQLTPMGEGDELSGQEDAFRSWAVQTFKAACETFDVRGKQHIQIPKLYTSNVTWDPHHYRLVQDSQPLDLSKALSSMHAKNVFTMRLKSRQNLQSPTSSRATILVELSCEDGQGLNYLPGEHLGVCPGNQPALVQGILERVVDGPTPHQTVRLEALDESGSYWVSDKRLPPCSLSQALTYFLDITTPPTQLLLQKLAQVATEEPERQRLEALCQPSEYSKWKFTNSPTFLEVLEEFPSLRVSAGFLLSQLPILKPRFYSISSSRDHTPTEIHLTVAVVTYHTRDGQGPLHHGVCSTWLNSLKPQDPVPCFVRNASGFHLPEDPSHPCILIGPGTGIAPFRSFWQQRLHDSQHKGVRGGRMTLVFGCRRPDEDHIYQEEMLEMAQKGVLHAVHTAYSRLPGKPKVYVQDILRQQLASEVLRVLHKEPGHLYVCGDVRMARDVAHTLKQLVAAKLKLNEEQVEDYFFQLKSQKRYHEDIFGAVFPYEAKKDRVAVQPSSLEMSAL
Sequence of Nitric oxide sythases; iNOS & nNOS (Homo sapiens) (P29475 whole entry, looked up): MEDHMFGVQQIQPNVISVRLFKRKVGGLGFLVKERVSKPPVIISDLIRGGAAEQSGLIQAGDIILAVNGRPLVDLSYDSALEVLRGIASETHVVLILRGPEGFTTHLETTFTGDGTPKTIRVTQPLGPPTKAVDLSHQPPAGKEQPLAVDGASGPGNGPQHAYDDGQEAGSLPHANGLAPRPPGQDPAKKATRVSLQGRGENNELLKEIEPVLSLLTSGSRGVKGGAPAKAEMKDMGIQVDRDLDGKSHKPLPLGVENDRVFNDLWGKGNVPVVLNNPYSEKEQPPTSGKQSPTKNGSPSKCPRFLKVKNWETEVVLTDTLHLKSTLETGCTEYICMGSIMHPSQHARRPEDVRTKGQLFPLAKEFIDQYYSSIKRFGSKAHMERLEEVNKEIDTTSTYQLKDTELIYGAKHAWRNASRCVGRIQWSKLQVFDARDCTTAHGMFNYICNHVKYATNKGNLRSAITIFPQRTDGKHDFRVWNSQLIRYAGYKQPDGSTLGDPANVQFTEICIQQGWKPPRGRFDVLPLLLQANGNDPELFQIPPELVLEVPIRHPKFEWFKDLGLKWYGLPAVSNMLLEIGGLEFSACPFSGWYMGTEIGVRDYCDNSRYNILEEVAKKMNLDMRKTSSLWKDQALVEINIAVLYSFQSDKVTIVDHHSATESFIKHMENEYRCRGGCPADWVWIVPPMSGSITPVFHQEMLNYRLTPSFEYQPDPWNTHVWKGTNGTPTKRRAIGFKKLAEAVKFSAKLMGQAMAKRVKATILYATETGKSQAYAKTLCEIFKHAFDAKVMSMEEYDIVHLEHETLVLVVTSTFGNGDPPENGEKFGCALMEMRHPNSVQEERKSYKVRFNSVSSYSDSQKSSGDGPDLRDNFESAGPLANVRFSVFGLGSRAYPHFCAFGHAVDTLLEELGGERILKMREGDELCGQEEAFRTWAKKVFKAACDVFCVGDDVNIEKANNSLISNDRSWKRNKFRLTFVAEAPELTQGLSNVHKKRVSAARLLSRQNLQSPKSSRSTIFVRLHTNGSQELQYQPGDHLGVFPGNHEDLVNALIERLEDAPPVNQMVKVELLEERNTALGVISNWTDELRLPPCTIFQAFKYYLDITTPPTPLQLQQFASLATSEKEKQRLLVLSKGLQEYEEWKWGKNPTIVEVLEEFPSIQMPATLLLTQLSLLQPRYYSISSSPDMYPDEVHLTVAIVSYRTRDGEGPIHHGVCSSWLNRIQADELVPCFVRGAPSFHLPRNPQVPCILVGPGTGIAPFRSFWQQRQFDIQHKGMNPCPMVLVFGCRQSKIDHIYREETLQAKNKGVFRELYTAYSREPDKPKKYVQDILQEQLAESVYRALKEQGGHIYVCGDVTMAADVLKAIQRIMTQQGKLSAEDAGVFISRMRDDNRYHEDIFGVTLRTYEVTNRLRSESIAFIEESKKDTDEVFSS
Sequence of Nitric oxide sythases; iNOS & nNOS (Homo sapiens) (P35228 whole entry, looked up): as the sequence (P35228 whole entry) above
Sequence of Nitric oxide synthase 1 (P29475 whole entry): as the sequence (P29475 whole entry, looked up) above

SMILES | Ratio IC50 [1] | Ratio IC50 [2] | IC50 [3] [µM] | IC50 [4] [µM] | Activity [5] | IC50 [6] [µM] | Papp at 17 h, 200 µM [7] [×10⁻⁶ cm/s] | Cmax [8] [ng/mL] | half-life [9] [h] | AUC(0-inf) [10] [ng·h/mL] | half-life [11] [h] | Cmax [12] [ng/mL] | AUC(0-inf) [13] [ng·h/mL]
CC(C)C[C@H](NC(=O)/C=C/c1ccc(Cl)c(Cl)c1)C(=O)O | 39 | 39 | 29.6 | 0.765 | Active | 29.7 |  |  |  |  |  |  | 
O=C(/C=C/c1ccccc1Cl)N[C@@H](Cc1ccc(F)cc1)C(=O)O | 180 | 153 | 126 | 0.82 | Active | 147 |  |  |  |  |  |  | 
O=C(/C=C/c1ccc(Cl)c(Cl)c1)N[C@@H](Cc1ccc(F)cc1)C(=O)O | 165 | 149 | 149 | 0.993 | Active | 164 |  |  |  |  |  |  | 
COc1cc(/C=C/C(=O)N[C@H](Cc2ccc(O)cc2)C(=O)O)ccc1O | 52 | 45 | 40.3 | 0.892 |  | 46.6 | 1.23 | 1000 | 0.9 | 567 | 1.2 | 40.2 | 3450
CC(=N)NCc1cccc(CN)c1 [1400W] |  |  |  |  |  |  | 3.18 |  |  |  |  |  | 

Reference: ChEMBL document CHEMBL5046219, “Optimization of N-Phenylpropenoyl-l-amino Acids as Potent and Selective Inducible Nitric Oxide Synthase Inhibitors for Parkinson's Disease” (J Med Chem, 2021)
